# According to ChEMBL document CHEMBL3297648, “Diterpenoids from the Chinese liverwort Heteroscyphus tener and their antiproliferative effects” (J Nat Prod, 2014):
# The source made the active and inactive calls. The rule behind the calls is not given here.
# Legend:
# [1] = target: Serine/threonine-protein kinase ATR (Homo sapiens) (UniProt Q13535); experiment: Activation of ATR in human PC3 cells assessed as ChK1 phosphorylation at Ser296 at 20 uM after 12 hrs by western blot analysis; type: cell-based; conditions: PC-3
# Chain of Serine/threonine-protein kinase ATR (Homo sapiens) (Q13535 whole entry, looked up): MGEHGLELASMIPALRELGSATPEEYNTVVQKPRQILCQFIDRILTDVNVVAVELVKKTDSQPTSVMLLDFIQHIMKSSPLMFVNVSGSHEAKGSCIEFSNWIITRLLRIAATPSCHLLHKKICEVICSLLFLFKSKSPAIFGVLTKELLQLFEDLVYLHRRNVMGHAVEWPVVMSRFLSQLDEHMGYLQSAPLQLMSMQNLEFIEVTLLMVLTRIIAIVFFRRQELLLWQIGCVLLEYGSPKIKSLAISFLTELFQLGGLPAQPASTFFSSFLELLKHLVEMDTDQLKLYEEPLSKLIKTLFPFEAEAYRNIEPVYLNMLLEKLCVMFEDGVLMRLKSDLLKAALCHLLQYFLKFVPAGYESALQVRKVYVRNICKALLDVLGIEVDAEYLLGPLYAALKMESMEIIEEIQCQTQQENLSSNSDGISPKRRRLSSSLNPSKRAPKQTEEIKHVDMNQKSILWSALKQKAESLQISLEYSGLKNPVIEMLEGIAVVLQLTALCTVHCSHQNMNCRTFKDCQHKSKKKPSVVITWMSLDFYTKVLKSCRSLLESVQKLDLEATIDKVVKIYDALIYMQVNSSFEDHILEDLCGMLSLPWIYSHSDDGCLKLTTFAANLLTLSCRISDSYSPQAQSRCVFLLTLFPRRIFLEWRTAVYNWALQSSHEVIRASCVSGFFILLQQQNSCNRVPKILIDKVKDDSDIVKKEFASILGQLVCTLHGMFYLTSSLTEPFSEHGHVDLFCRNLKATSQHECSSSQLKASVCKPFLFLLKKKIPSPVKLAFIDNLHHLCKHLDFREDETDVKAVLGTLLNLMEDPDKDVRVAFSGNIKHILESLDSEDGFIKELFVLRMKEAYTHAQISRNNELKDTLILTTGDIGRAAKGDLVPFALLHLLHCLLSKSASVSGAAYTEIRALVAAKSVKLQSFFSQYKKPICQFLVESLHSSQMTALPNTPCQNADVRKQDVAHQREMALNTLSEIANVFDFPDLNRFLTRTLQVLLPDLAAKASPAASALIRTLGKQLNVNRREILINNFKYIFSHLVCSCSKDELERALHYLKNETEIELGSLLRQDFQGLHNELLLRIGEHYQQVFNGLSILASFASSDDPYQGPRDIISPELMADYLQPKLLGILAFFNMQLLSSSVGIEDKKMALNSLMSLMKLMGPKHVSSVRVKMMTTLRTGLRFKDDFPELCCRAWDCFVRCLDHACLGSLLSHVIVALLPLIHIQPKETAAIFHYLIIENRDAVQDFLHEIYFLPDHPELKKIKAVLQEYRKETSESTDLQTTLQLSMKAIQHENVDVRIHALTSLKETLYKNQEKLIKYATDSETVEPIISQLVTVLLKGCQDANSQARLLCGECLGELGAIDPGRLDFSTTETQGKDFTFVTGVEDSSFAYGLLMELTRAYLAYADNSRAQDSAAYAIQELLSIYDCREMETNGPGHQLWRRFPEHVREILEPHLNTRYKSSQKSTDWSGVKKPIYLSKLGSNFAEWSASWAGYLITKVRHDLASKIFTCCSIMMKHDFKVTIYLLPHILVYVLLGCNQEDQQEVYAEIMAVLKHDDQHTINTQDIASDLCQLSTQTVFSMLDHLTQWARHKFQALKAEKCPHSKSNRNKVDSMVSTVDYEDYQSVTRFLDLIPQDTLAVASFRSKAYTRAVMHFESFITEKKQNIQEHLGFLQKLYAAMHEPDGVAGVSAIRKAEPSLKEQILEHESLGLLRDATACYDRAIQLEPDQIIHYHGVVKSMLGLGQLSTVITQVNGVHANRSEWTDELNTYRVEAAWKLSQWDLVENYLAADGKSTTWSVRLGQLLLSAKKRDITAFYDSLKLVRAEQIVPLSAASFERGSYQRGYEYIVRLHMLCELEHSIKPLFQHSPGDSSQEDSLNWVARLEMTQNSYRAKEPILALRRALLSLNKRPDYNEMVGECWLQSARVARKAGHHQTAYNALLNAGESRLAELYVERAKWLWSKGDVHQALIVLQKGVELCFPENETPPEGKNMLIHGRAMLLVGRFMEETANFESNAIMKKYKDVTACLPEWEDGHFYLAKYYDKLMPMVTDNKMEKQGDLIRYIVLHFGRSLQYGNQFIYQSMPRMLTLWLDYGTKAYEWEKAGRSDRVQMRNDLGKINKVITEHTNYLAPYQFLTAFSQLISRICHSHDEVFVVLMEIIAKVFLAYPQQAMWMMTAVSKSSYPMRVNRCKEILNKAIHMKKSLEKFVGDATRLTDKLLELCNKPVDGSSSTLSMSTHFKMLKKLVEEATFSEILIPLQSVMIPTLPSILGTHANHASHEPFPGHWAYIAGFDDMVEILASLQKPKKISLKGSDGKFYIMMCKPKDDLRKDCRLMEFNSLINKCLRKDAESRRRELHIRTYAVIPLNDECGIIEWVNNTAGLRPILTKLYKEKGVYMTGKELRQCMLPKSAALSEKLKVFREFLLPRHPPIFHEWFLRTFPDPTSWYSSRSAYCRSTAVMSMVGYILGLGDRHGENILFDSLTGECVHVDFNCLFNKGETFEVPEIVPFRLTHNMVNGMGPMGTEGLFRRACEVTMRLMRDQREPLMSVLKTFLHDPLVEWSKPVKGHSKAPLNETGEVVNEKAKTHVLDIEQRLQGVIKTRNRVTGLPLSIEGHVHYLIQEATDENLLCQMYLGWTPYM
# In short: (§1)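 Cells treated at 20 μM for various times, lysed in RIPA buffer with protease/phosphatase inhibitors, protein quantified by BCA. Equal protein run on 12% SDS-PAGE, transferred to nitrocellulose, blocked 1 h in 5% milk/TBST, primary antibodies overnight at 4 °C, secondary 1:2000 for 45 min, ECL detection on film. GAPDH used as loading control.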
# [2] = Decrease in ChK1 protein expression in human DU145 cells at 20 uM after 2 to 48 hrs by western blot analysis; type: functional, cell-based; conditions: DU-145; in short: as §1
# [3] = target: Breast cancer type 1 susceptibility protein (Homo sapiens) (UniProt P38398); experiment: Inactivation of BRCA1 in human PC3 cells assessed as decline in BRCA1 phosphorylation at Ser1524 at 20 uM after 8 hrs by western blot analysis; type: cell-based; conditions: PC-3; in short: as §1
# Chain of Breast cancer type 1 susceptibility protein (Homo sapiens) (P38398 whole entry, looked up): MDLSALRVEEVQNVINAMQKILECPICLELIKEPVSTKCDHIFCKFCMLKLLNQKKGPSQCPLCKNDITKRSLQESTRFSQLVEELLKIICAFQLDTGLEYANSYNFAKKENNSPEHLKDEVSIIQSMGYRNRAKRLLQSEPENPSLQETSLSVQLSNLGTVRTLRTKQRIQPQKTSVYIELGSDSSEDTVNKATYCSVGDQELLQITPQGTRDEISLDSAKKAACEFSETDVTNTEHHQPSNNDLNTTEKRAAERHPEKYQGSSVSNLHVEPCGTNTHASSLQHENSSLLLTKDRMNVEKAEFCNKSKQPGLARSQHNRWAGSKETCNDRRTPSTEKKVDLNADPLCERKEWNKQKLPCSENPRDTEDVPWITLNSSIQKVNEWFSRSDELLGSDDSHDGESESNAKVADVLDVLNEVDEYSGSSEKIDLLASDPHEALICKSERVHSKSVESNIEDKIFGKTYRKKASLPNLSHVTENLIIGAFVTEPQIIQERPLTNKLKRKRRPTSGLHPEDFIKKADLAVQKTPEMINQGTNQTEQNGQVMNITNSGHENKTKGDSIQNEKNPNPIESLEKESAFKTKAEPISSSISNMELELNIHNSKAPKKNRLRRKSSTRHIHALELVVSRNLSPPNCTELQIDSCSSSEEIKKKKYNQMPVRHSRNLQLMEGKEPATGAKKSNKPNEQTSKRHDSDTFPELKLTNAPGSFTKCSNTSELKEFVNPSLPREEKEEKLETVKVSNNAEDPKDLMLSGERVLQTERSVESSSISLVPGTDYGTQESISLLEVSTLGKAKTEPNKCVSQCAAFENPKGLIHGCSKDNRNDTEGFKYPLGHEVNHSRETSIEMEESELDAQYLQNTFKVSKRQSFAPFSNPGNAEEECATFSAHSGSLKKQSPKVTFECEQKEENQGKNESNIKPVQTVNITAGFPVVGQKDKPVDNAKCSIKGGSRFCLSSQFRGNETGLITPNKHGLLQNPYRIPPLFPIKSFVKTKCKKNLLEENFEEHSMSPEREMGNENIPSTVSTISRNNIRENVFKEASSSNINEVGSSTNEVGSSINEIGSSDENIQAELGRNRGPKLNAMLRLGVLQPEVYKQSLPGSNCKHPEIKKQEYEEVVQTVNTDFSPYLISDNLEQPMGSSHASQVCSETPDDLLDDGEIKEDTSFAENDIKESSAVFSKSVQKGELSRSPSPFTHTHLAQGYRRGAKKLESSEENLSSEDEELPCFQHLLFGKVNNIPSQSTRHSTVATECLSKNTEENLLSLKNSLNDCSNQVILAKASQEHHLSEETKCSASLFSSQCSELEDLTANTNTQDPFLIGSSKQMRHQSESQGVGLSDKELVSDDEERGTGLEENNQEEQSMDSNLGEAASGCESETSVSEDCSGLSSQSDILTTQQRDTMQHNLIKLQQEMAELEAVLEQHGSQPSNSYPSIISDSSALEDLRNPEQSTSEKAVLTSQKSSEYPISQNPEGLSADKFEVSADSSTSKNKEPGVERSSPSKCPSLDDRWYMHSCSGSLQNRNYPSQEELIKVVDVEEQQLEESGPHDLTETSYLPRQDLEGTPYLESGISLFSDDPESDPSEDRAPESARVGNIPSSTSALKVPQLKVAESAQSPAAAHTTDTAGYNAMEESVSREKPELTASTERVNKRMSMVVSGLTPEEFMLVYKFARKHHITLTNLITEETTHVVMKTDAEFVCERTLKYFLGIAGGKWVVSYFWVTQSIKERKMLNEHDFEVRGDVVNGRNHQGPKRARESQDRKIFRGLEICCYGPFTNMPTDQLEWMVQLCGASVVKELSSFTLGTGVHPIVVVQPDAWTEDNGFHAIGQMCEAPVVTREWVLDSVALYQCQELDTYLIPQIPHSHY
# DU-145 [4] = experiment: Cell cycle arrest at G0/G1 phase in human DU145 cells after 24 hrs by propidium iodide staining based flow cytometry; type: functional
# [5] = Antiproliferative activity against human PC3 cells assessed as inhibition of cell viability after 24 hrs by MTT assay; type: functional, cell-based; conditions: PC-3, 24 h
# In short: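 Cells grown to 50–70% confluence (RWPE1 in K-SFM with pituitary extract and EGF; the other lines in RPMI 1640 with 10% FBS), 5% CO2, 37 °C. Treated for 24 h with DMSO vehicle, compounds, or cisplatin as positive control. MTT (5 mg/mL) added for 4 h, formazan dissolved in DMSO, absorbance read at 570 nm. Viability taken relative to untreated cells after blank subtraction, IC50 fitted from % viability, at least three experiments.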
# [6] = Cell cycle arrest in human PC3 cells assessed as accumulation at subG1 phase at 10 uM after 24 hrs by propidium iodide staining based flow cytometry (reference value: 0.13%); type: functional; conditions: PC-3
# [7] = Cell cycle arrest in human PC3 cells assessed as accumulation at S phase at 10 uM after 24 hrs by propidium iodide staining based flow cytometry (reference value: 22.07%); type: functional; conditions: PC-3
# DU-145 [8] = experiment: Cell cycle arrest in human DU145 cells assessed as accumulation at G0/G1 phase at 10 uM after 24 hrs by propidium iodide staining based flow cytometry (reference value: 63.34%); type: functional
# DU-145 [9] = experiment: Cell cycle arrest in human DU145 cells assessed as accumulation at S phase at 10 uM after 24 hrs by propidium iodide staining based flow cytometry (reference value: 25.94%); type: functional
# DU-145 [10] = experiment: Cell cycle arrest in human DU145 cells assessed as accumulation at S phase at 20 uM after 24 hrs by propidium iodide staining based flow cytometry (reference value: 25.94%); type: functional
# [11] = Decrease in cyclin D1 protein expression in human PC3 cells by western blot analysis; type: functional, cell-based; conditions: PC-3, TDE = time-dependent effect
# In short: (§2)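 Western blot of cyclin D1, cyclin E, Cdk4 and p21 in PC3 and DU145 lysates. Lysis in RIPA buffer plus protease inhibitors, BCA quantification, 12% SDS-PAGE, nitrocellulose transfer, milk block, primaries overnight at 4 °C, secondary 1:2000 for 45 min, ECL read-out. GAPDH served as loading control.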
# [12] = Decrease in cyclin D1 protein expression in human DU145 cells by western blot analysis; type: functional, cell-based; conditions: DU-145, TDE = time-dependent effect; in short: as §2
# DU-145 [13] = experiment: Increase in p21CIP1 protein expression in human DU145 cells after 2 to 48 hrs by western blot analysis; type: functional, cell-based; in short: as §2
# PC-3 [14] = experiment: Induction of apoptosis in human PC3 cells assessed as late apoptotic cells at 20 uM after 4 hrs by Annexin V-FITC/propidium iodide staining based flow cytometry (reference value: 7.92%); type: functional
# In short: (§3)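 Cells seeded in 6-well plates for 24 h, then given 20 μM for the stated times. Cells were trypsinized, PBS-washed, stained with annexin V-FITC/PI, and analysed immediately by flow cytometry. Means ± SD of three independent experiments; Student's t test against untreated control.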
# PC-3 [15] = experiment: Induction of apoptosis in human PC3 cells assessed as necrotic cells at 20 uM after 4 hrs by Annexin V-FITC/propidium iodide staining based flow cytometry (reference value: 0.98%); type: functional; in short: as §3
# PC-3 [16] = experiment: Induction of apoptosis in human PC3 cells assessed as early apoptotic cells at 20 uM after 8 hrs by Annexin V-FITC/propidium iodide staining based flow cytometry (reference value: 0.79%); type: functional; in short: as §3
# PC-3 [17] = experiment: Induction of apoptosis in human PC3 cells assessed as late apoptotic cells at 20 uM after 8 hrs by Annexin V-FITC/propidium iodide staining based flow cytometry (reference value: 7.92%); type: functional; in short: as §3
# PC-3 [18] = experiment: Induction of apoptosis in human PC3 cells assessed as early apoptotic cells at 20 uM after 12 hrs by Annexin V-FITC/propidium iodide staining based flow cytometry (reference value: 0.79%); type: functional; in short: as §3
# PC-3 [19] = experiment: Induction of apoptosis in human PC3 cells assessed as necrotic cells at 20 uM after 12 hrs by Annexin V-FITC/propidium iodide staining based flow cytometry (reference value: 0.98%); type: functional; in short: as §3
# PC-3 [20] = experiment: Induction of apoptosis in human PC3 cells assessed as late apoptotic cells at 20 uM after 24 hrs by Annexin V-FITC/propidium iodide staining based flow cytometry (reference value: 7.92%); type: functional; in short: as §3
# DU-145 [21] = experiment: Induction of apoptosis in human DU145 cells assessed as early apoptotic cells at 20 uM after 4 hrs by Annexin V-FITC/propidium iodide staining based flow cytometry (reference value: 1.60%); type: functional; in short: as §3
# DU-145 [22] = experiment: Induction of apoptosis in human DU145 cells assessed as late apoptotic cells at 20 uM after 8 hrs by Annexin V-FITC/propidium iodide staining based flow cytometry (reference value: 1.53%); type: functional; in short: as §3
# DU-145 [23] = experiment: Induction of apoptosis in human DU145 cells assessed as late apoptotic cells at 20 uM after 12 hrs by Annexin V-FITC/propidium iodide staining based flow cytometry (reference value: 1.53%); type: functional; in short: as §3
# DU-145 [24] = experiment: Induction of apoptosis in human DU145 cells assessed as early apoptotic cells at 20 uM after 24 hrs by Annexin V-FITC/propidium iodide staining based flow cytometry (reference value: 1.60%); type: functional; in short: as §3
# PC-3 [25] = experiment: Induction of apoptosis in human PC3 cells at 20 uM by Annexin V-FITC/propidium iodide staining based flow cytometry; type: functional, cell-based; conditions: TDE = time-dependent effect; in short: as §3
# PC-3 [26] = experiment: Induction of apoptosis in human PC3 cells assessed as cleaved caspase-3 level at 20 uM after 12 hrs by western blot analysis; type: functional, cell-based
# In short: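 Cells exposed to 20 μM for the stated times. Lysis in RIPA plus protease inhibitors, BCA protein assay, equal protein on 12% SDS-PAGE, transfer to nitrocellulose. Blocking in 5% milk/TBST 1 h; primary antibodies overnight at 4 °C; secondary 1:2000 for 45 min; ECL detection. GAPDH served as loading control.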
# DU-145 [27] = experiment: Induction of DNA damage in human DU145 cells assessed as gamma-H2AX phosphorylation at ser139 at 20 uM by western blot analysis; type: functional, cell-based; conditions: TDE = time-dependent effect; in short: as §1
# PC-3 [28] = experiment: Increase in H2AX protein expression in human PC3 cells at 20 uM after 2 to 48 hrs by western blot analysis; type: functional, cell-based; in short: as §1
smiles,measurement,setting,value
C=C[C@@](C)(O)CC[C@@H]1C(C)=CC[C@@H]2C(C)(C)CCC[C@@]12C,Activity,[1],Active
same,inhibition,[2],Active
same,inhibition,[3],Active
same,Activity,DU-145 [4],Dose-dependent effect
same,IC50,[5],26.6 µM
same,Activity,[6],1.94%
same,Activity,[7],13.9%
same,Activity,DU-145 [8],67.97%
same,Activity,DU-145 [9],21.68%
same,Activity,DU-145 [10],8.73%
same,inhibition,[11],tde
same,inhibition,[12],tde
same,Activity,DU-145 [13],Active
same,Activity,PC-3 [14],12.94%
same,Activity,PC-3 [15],2.75%
same,Activity,PC-3 [16],2.27%
same,Activity,PC-3 [17],15.29%
same,Activity,PC-3 [18],3.51%
same,Activity,PC-3 [19],4.68%
same,Activity,PC-3 [20],66.46%
same,Activity,DU-145 [21],4%
same,Activity,DU-145 [22],8.94%
same,Activity,DU-145 [23],11.32%
same,Activity,DU-145 [24],7.16%
same,Activity,PC-3 [25],tde
same,Activity,PC-3 [26],Active
same,Activity,DU-145 [27],tde
same,Activity,PC-3 [28],inactive
